Data from ChEMBL document CHEMBL1255338, “Differential effects of quinoline antimalarials on endocytosis in Plasmodium falciparum” (2008).
The source made the active and inactive calls. The rule behind the calls is not given here.

Assays:
Plasmodium falciparum [1] = assay: Antimalarial activity against schizont-stage Plasmodium falciparum 3D7 infected in erythrocyte assessed as inhibition of horseradish peroxidase(HRP) uptake after 10 hrs by colorimetric peroxidase assay; assay type: functional, organism-based
In short: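 Erythrocytes preloaded with HRP by hypotonic lysis, then infected by incubation with enriched schizont-infected cells. Parasites exposed to quinolines for 10 h, released with saponin, washed, and lysed in Triton X-100. HRP measured colorimetrically with O-phenylenediamine at 450 nm. Significance vs control taken at P < 0.05.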

Plasmodium falciparum [2] = assay: Antimalarial activity against early trophozoite-stage Plasmodium falciparum 3D7 infected in erythrocyte assessed as reduction in parasite hemoglobin content at 5 times IC50 after 8 hrs in presence of 40 uM protease inhibitor E64; assay type: functional, organism-based
Plasmodium falciparum [3] = assay: Antimalarial activity against Plasmodium falciparum 3D7 infected in erythrocyte assessed as reduction in endocytic vesicle content after 8 hrs by immunofluorescence microscopy; assay type: functional, organism-based
In short: (§1)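 Cultures left untreated or given quinoline for 8 h, then parasites freed by saponin lysis, fixed on polylysine-coated coverslips with paraformaldehyde and glutaraldehyde, permeabilized in Triton X-100, and stained with rabbit anti-Hb antiserum and TRITC-conjugated goat anti-rabbit antibody. Hb transport vesicles counted by fluorescence microscopy in 100 randomly chosen parasites per sample; mean per parasite ± SEM.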

Plasmodium falciparum [4] = assay: Antimalarial activity against early trophozoite-stage Plasmodium falciparum 3D7 infected in erythrocyte assessed as reduction in parasite hemoglobin content at 5 times IC50 after 8 hrs in presence of 40 uM protease inhibitor ALLN; assay type: functional, organism-based
Plasmodium falciparum [5] = assay: Antimalarial activity against early trophozoite-stage Plasmodium falciparum 3D7 infected in erythrocyte assessed as reduction in parasite hemoglobin content at 5 times IC50 after 8 hrs; assay type: functional
Plasmodium falciparum [6] = assay: Antimalarial activity against Plasmodium falciparum 3D7 infected in erythrocyte assessed as increase in vesicle content after 8 hrs by immunofluorescence microscopy; assay type: functional, organism-based; in short: as §1

Structure (SMILES)	inhibition (Plasmodium falciparum [1])	inhibition (Plasmodium falciparum [2])	inhibition (Plasmodium falciparum [3])	inhibition (Plasmodium falciparum [4])	inhibition (INH) (Plasmodium falciparum [5])	inhibition (Plasmodium falciparum [6])	inhibition (Plasmodium falciparum [5])
OC(c1cc(C(F)(F)F)nc2c(C(F)(F)F)cccc12)C1CCCCN1 (stereo not given) [MEFLOQUINE]	Active	inactive	Active	inactive	83%		
C=C[C@H]1CN2CC[C@H]1C[C@H]2[C@H](O)c1ccnc2ccc(OC)cc12 [QUININE]	Active	Active	Active	Active	84%		
CCN(CC)Cc1cc(Nc2ccnc3cc(Cl)ccc23)ccc1O	inactive	inactive		inactive		Active	inactive
CCCCN(CCCC)CCC(O)c1cc2c(Cl)cc(Cl)cc2c2cc(C(F)(F)F)ccc12 (stereo not given) [HALOFANTRINE]	Active	Active	Active	Active	64%		
CCN(CC)CCCC(C)Nc1ccnc2cc(Cl)ccc12 (stereo not given)	inactive	inactive		inactive		Active	inactive
